Active and inactive are the calls of the source. The rule behind the calls is not given here.
Key:
Vaccinia virus [1] = experiment: Antiviral activity against Vaccinia virus WR in BSC1 cells assessed as reduction in plaque formation after 20 hrs; type: functional, organism-based; settings: Orthopoxvirus vaccinia, BSC-1, 20 h
[2] = Cytotoxicity against african green monkey BSC1 cells after 20 hrs WST-1 based assay; type: cell-based, BSC-1; settings: chlorocebus aethiops, read-out: TC50
How it was run: (§1)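 Uninfected BS-C-1 cells in phenol red-free medium, seeded 5000 (20 h), 1000 (3-day) or 200 (5-day) cells/well, exposed next day to compound in two-fold serial dilutions (top 200 µM; 1% DMSO final) at 37°C. WST-1 added 30 min, A450 read. Triplicates; percent cytotoxicity vs DMSO fitted four-parameter sigmoidal for TC50.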

Vaccinia virus [3] = experiment: Antiviral activity against Vaccinia virus WR in BSC1 cells assessed as retention of antiviral potency by measuring exogenous double stranded DNA trapping; type: functional, organism-based; settings: Orthopoxvirus vaccinia, BSC-1
Vaccinia virus [4] = experiment: Antiviral activity against Vaccinia virus WR in BSC1 cells assessed as protection from virus-induced lysis of cell monolayer after 20 hrs; type: functional, organism-based; settings: Orthopoxvirus vaccinia, BSC-1, 20 h
Vaccinia virus [5] = experiment: Inhibition of Vaccinia virus DNA synthesis in by rapid plate assay; type: functional, organism-based; settings: Orthopoxvirus vaccinia
Vaccinia virus [6] = experiment: Antiviral activity against Vaccinia virus WR in BSC1 cells assessed as reduction in plaque formation up to 200 uM after 20 hrs; type: functional, organism-based; settings: Orthopoxvirus vaccinia, BSC-1
Vaccinia virus [7] = experiment: Antiviral activity against Vaccinia virus WR in BSC1 cells assessed as protection from virus-induced lysis of cell monolayer up to 200 uM after 20 hrs; type: functional, organism-based; settings: Orthopoxvirus vaccinia, BSC-1
[8] = Cytotoxicity against african green monkey BSC1 cells up to 200 uM after 20 to 120 hrs WST-1 based assay; type: cell-based; settings: chlorocebus aethiops, bsc-1; how it was run: as §1

Structure (SMILES) | EC50 (Vaccinia virus [1]) [µM] | CC50 at 20 h [2] [µM] | Activity (Vaccinia virus [3]) | EC50 (Vaccinia virus [4]) [µM] | IC50 (Vaccinia virus [5]) [µM] | Activity (Vaccinia virus [6]) | Activity (Vaccinia virus [7]) | Activity [8]
COc1ccc2cc3cc(C(=O)NCCN(C)C)oc3nc2c1 | 75 | > 200 | – | – | – | – | – | –
CCS(=O)(=O)N1CCN=C1SCc1ccc(Cl)cc1Cl | 25 | 166 | Active | 90 | 188 | – | – | –
O=C(NCCCN1CCCC1)c1cc2c(Cl)nc3ccccc3c2s1 | – | – | – | – | 10 | inactive | inactive | Toxic
O=C(O)c1ccc2c(c1)NC(=O)C(CSCc1ccccc1Cl)N2 (stereo not drawn) | – | > 200 | – | – | 450 | – | – | –
CN1CCc2c(-c3cccs3)nc(OCc3ccccc3Br)c(C#N)c2C1 | 40 | 82 | – | – | 112 | – | – | –
C=C1C(C(=O)NCc2ccco2)C1C(=O)NCc1ccco1 (stereo not drawn) | – | > 200 | – | – | 272 | – | – | –
COC(=O)c1c(NC(=O)c2ccc(OC)cc2)sc2c1CCN(C(C)C)C2 | 25 | 87 | inactive | 40 | – | – | – | –
CN(C)CCNC(=O)c1cc2c(s1)-c1ccc(Cl)cc1SC2 | 5 | 3.9 | – | – | 37 | – | – | –
CN(C)/C=C/C=C1C(=O)CCCC1=O | – | > 200 | – | – | 86 | – | – | –
CN1CCN(c2cc(-c3ccc(F)cc3)nc(-c3ccccc3)n2)CC1 | 6 | 23 | inactive | 12 | – | – | – | –
N#CC1=C(SCc2ccccc2)SC(c2ccccc2O)NC1=O (stereo not drawn) | 150 | > 200 | – | – | 250 | – | – | –
CCN1CCCC1CNC(=O)c1cc2c(=O)n(C)c3ccccc3c2n1C (stereo not drawn) | 100 | 135 | inactive | 98 | – | – | – | –
CCN(CC)Cn1nc2c3c(cccc3c1=O)-c1ccccc1-2 | 25 | 133 | inactive | 14 | 25 | – | – | –
CCN1C(=O)/C(=C\C=C\c2ccco2)C(=O)NC1=S | 12 | 72 | – | – | 160 | – | – | –
COc1ccc(Nc2cc(C(F)(F)F)ccc2Cl)c(C(=O)O)c1 | 100 | > 200 | – | – | 29 | – | – | –
Cc1nc2ccccc2c2oc(C(=O)NCCN(C)C3CCCCC3)cc12 | 25 | 143 | inactive | 41 | – | – | – | –

Structure (SMILES) | EC50 (Vaccinia virus [1]) [µM] | CC50 at 20 h [2] [µM] | Activity (Vaccinia virus [3]) | EC50 (Vaccinia virus [4]) [µM] | IC50 (Vaccinia virus [5]) [µM] | Activity (Vaccinia virus [6]) | Activity (Vaccinia virus [7]) | Activity [8]
CCN1CCN(CCCNC(=O)c2ccc3c(c2)NC(=O)/C(=C\C(=O)c2ccc(OC)cc2)N3)CC1 | – | > 200 | – | – | 36 | – | – | –
c1ccc(CNc2ccc3c(ccc4c5ccccc5[nH]c34)n2)cc1 | 10 | 26 | – | – | 114 | – | – | –
Nc1[nH]c(=S)sc1C(=O)Nc1nccs1 | – | > 200 | – | – | 41 | – | – | –
Cc1ccc(C)n1-c1cccc(C(=O)O)c1 | – | > 200 | – | – | 100 | – | – | –
CN(C)Cc1ccc2ccc3cccc4ccc1c2c34 | 10 | 20 | inactive | 25 | – | – | – | –
Cc1cc(OCC(=O)NC(Cc2c[nH]c3ccccc23)C(=O)O)cc(C)c1Cl (stereo not drawn) | 200 | > 200 | – | – | 73 | – | – | –
CC1CCN(CCCNC(=O)c2cc3c(=O)n(C)c4ccccc4c3s2)CC1 | – | 75 | – | – | 19 | – | – | –
COc1ccc2c(C)nc(N/C(N)=N/C(C)=O)nc2c1 | 40 | 90 | – | – | 16 | – | – | –
C/N=C1/c2c(C)c3cc(OC)ccc3n2CCN1C | 75 | > 200 | – | – | 89 | – | – | –
Cc1cc2c(cc3c(=O)n(CC(=O)NCCN4CCOCC4)ncn32)s1 | 25 | 100 | inactive | 23 | – | – | – | –
OCC(O)Cn1c2ccc(Br)cc2c2cc(Br)ccc21 (stereo not drawn) | 10 | 29 | inactive | 23 | – | – | – | –
O=C1N=C(Nc2cccc(C(=O)O)c2)S/C1=C\c1ccc(-c2ccc(C(=O)O)cc2)o1 | – | > 200 | – | – | 30 | – | – | –
CC1=NN(c2cccc(C(=O)O)c2)C(=O)/C1=C\c1ccc(-c2cccc(Cl)c2C)o1 | 50 | > 200 | – | – | 14 | – | – | –
CN(C)CCN(C(=O)c1ccco1)c1nc2cc3c(cc2s1)OCO3 | 100 | > 200 | – | – | 29 | – | – | –
O=C(O)C1Nc2ccccc2C2C=CCC12 (stereo not drawn) | – | > 200 | – | – | > 400 | – | – | –
CN(C)CCCNc1c2c(nc3ccccc13)CCC2 | 50 | 172 | – | – | 32 | – | – | –
